From article PMC6262736 (Pharmacology Research & Perspectives, 2018)
Read-outs that look alike come from different tables or passages of the source.

Experiments:
human MDR1 = human MDR1 (Homo sapiens, UniProt P08183); experiment: Bidirectional transport assay in L‐MDR1 cells; assay type: in vitro ADME; conditions: 1 μM
Summary of the method: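 Transport run in LLC-PK1 or MDCKII cells, parental or transfected (L-MDR1 human MDR1, L-Mdr1a rodent Mdr1a, M-BCRP human BCRP, M-Bcrp rodent Bcrp). Cells were grown on semipermeable inserts and assayed bidirectionally on day 3 or 4 after seeding. Donor medium held 1 μM test compound plus 10 μM Lucifer yellow to check monolayer integrity. Receiver medium lacked phenol red, with or without inhibitor: zosuquidar 1 μM for MDR1/Mdr1a, Ko143 1 μM for BCRP/Bcrp. Reference substrates served as activity controls.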

SMN protein [1] = experiment: SMN protein levels in tissues of C/C‐allele SMA mice; assay type: in vivo; conditions: 10 mg/kg/day PO, 10 days, Study 12
Summary of the method: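 Adult C/C-allele SMA mice (FVB.129(B6) background) started dosing at ~7 weeks. Dosing was once-daily oral, as a suspension in 0.5% HPMC/0.1% Tween 80. Mice were killed by CO2 1 h after the last dose; tissues were unperfused, homogenized and diluted in RIPA. SMN was measured by HTRF in duplicate (averaged) against a recombinant human SMN standard curve, and total protein by BCA. Result: SMN/total protein per treated mouse ÷ vehicle-group mean.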

[2] = Phase 1 MOONFISH trial, patients with Type 2 and 3 SMA; ref NCT03032172; cited from earlier work
[3] = monkeys; dosing in MOONFISH suspended because of it; ref not given; cited from earlier work
[4] = Plasma, brain and CSF drug levels in rats; assay type: in vivo; conditions: Wistar, rat, brain / total plasma, po, 7.5 mg/kg/day
[5] = Predicted CSF‐to‐unbound plasma partition coefficient from L‐Mdr1a efflux ratio; design: species or system rat; conditions: based on the rodent ER and model from ref 25
Summary of the method: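 pKp,uu derived as 1/[(1−γ)+γ·ER], with γ fixed at 0.753 and ER being the efflux ratio measured in L-Mdr1a cells.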

[6] = Tissue distribution in cynomolgus monkeys; assay type: in vivo, cynomolgus monkeys (Macaca fascicularis); conditions: for concentration at 7 days / Kp at 7 days / concentration at 6 weeks after the last dose: cynomolgus monkey, oral, 3 mg/kg/day
SMN protein [7] = experiment: SMN protein levels in brain and muscle of SMNΔ7 mice; assay type: in vivo; conditions: 7 days of once daily dosing, Study 4
SMN protein [8] = conditions: SUNFISH Part 1 early interim data, dose‐dependent; cited from earlier work
SMNΔ7 mice = conditions: dosed once daily for 219 days, Study 5; cited from earlier work
severe SMA mice = conditions: cited from earlier work
[9] = monkeys, Study 10, after 22 weeks' treatment‐free recovery period
[10] = two cynomolgus monkeys, Study 9

Sequence of human MDR1 (P08183 whole entry): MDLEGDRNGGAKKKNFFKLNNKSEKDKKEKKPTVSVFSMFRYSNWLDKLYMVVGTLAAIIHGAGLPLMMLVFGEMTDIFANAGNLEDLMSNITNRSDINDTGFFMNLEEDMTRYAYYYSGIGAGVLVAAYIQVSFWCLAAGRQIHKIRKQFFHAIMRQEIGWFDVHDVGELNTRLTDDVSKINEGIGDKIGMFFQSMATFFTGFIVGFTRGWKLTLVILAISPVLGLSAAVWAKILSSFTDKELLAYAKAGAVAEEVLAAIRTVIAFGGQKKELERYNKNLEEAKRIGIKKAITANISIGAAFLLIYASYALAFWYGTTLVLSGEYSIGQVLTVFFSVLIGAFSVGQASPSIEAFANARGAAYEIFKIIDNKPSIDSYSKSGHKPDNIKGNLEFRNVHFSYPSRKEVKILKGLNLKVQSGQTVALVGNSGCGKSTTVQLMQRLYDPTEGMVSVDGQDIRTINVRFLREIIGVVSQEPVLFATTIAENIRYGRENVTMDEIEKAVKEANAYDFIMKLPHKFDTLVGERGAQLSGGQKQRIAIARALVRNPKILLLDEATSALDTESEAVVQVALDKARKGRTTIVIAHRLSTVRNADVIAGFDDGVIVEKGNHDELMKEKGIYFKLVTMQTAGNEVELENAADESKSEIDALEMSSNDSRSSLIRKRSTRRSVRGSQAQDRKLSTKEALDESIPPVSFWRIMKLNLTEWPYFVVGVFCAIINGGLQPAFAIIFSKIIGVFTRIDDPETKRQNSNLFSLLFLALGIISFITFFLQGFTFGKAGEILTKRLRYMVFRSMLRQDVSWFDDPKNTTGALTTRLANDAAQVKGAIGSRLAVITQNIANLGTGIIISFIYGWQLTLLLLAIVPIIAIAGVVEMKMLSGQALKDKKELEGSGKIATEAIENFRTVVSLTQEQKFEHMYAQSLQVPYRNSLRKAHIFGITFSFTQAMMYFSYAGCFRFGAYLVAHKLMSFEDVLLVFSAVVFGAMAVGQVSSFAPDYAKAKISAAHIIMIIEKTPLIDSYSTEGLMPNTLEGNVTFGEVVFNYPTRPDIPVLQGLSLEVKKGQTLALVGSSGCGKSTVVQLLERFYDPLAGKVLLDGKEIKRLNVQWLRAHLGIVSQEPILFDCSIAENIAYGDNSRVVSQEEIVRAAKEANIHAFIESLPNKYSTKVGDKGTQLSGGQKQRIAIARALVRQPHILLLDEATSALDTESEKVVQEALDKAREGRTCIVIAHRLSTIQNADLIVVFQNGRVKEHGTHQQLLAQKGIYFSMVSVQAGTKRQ

CCc1nc(C)cn2nc(-c3cc(=O)n4cc(C5CCN(C)CC5)cc(C)c4n3)cc12 [RG7800, 2‐(4‐ethyl‐6‐methyl‐pyrazolo[1,5‐a]pyrazin‐2‐yl)‐9‐methyl‐7‐(1‐methyl‐4‐piperidyl)pyrido[1,2‐a]pyrimidin‐4‐one]
substrate of human MDR1 (human MDR1): not a substrate of human MDR1
SMN protein increase from baseline in heart (SMN protein [1]): 31%
SMN protein increase from baseline in muscle (SMN protein [1]): 23%
SMN protein increase in pancreas (SMN protein [1]): fourfold
serious adverse events [2]: no serious adverse events were reported
findings in long‐term nonclinical safety studies [3]: off‐target retinal findings

Cc1cn2nc(-c3cc(=O)n4cc(N5CCNC6(CC6)C5)ccc4n3)cc(C)c2n1 [risdiplam, 7‐(4,7‐diazaspiro[2.5]octan‐7‐yl)‐2‐(2,8‐dimethylimidazo[1,2‐b]pyridazin‐6‐yl)pyrido[1,2‐a]pyrimidin‐4‐one]
Kp at 90 days [4]: 0.92
predicted CSF‐to‐unbound plasma partition coefficient (pKp,uu) [5]: 0.33
concentration at 7 days ([6]; CSF): 53.5 ng/mL
Kp at 7 days ([6]; bone marrow / plasma): ~5
concentration at 7 days ([6]; brain): 783 ng/g
concentration at 6 weeks after the last dose ([6]; duodenum): < 1 ng/g
Kp at 7 days ([6]; kidney / plasma): 10
concentration at 6 weeks after the last dose ([6]; kidney): ~4 ng/g
concentration at 6 weeks after the last dose ([6]; larynx): < 1 ng/g
concentration at 6 weeks after the last dose ([6]; liver): ~4 ng/g
concentration at 7 days ([6]; muscle): 668 ng/g
concentration at 7 days ([6]; plasma (unbound)): 119 ng/mL
concentration at 7 days ([6]; plasma): 794 ng/mL
Kp at 7 days ([6]; spleen / plasma): ~5
concentration at 6 weeks after the last dose ([6]; spleen): < 1 ng/g
drug level in CSF [6, 9]: below the limit of quantification (BLQ)
drug level in brain [6, 9]: below the limit of quantification (BLQ)
drug level in plasma [6, 9]: below the limit of quantification (BLQ)
average cortex/brain stem concentrations ratio ([6]; monkeys, Study 10, n = 22): 1.10
difference of brain drug level from total plasma concentration [6, 10]: less than 30%
difference of heart drug level from total plasma concentration [6, 10]: less than 30%
difference of larynx drug level from total plasma concentration [6, 10]: less than 30%
difference of muscle drug level from total plasma concentration [6, 10]: less than 30%
increase in SMN protein levels in brain (SMN protein [7]; 0.1 mg/kg/day): 28%
increase in SMN protein levels in muscle (SMN protein [7]; 0.1 mg/kg/day): 32%
increase in SMN protein levels in brain (SMN protein [7]; 1 mg/kg/day): 206%
increase in SMN protein levels in muscle (SMN protein [7]; 1 mg/kg/day): 210%
average increase in functional SMN protein in the blood of patients with SMA (SMN protein [8]): up to 2.5 fold
survival of SMNΔ7 mice (SMNΔ7 mice): prolonged survival

nusinersen
median lifespan (severe SMA mice; intracerebroventricular administration): 16 days
median lifespan (severe SMA mice; subcutaneous injections): 108 days
